Tests used:
OVCAR-4 = assay: Cytotoxicity against human OVCAR4 cells assessed as cell growth at 10 uM after 48 hrs relative to control; assay type: functional; details: OVCAR-4, 48 h, read-out: Activity
Procedure, shortened: (§1)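 Run at the National Cancer Institute as a single-dose screen across its 60-cell-line cancer panel. Compound was tested at 10 micromolar, and growth was expressed as a percentage of negative-control cultures.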

PC-3 = assay: Cytotoxicity against human PC3 cells assessed as cell growth at 10 uM after 48 hrs relative to control; assay type: functional; details: PC-3, 48 h, read-out: Activity; procedure, shortened: as §1
UACC-62 = assay: Cytotoxicity against human UACC62 cells assessed as cell growth at 10 uM after 48 hrs relative to control; assay type: functional; details: UACC-62, 48 h, read-out: Activity
Procedure, shortened: (§2)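 Submitted to the National Cancer Institute for a single-dose screen at 10 micromolar against 60 cancer cell lines. Growth is expressed relative to negative-control cultures.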

MDA-MB-468 = assay: Cytotoxicity against human MDA-MB-468 cells assessed as cell growth at 10 uM after 48 hrs relative to control; assay type: functional; details: MDA-MB-468, 48 h, read-out: Activity; procedure, shortened: as §1
SF-268 = assay: Cytotoxicity against human SF268 cells assessed as cell growth at 10 uM after 48 hrs relative to control; assay type: functional; details: SF-268, 48 h, read-out: Activity; procedure, shortened: as §1
MOLT-4 [1] = assay: Cytotoxicity against human MOLT4 cells assessed as cell growth at 10 uM after 48 hrs relative to control; assay type: functional; details: MOLT-4, 48 h, read-out: Activity; procedure, shortened: as §1
A549 = assay: Cytotoxicity against human A549 cells assessed as cell growth at 10 uM after 48 hrs relative to control; assay type: functional; details: A549, 48 h, read-out: Activity; procedure, shortened: as §1
RPMI-8226 = assay: Cytotoxicity against human RPMI8226 cells assessed as cell growth at 10 uM after 48 hrs relative to control; assay type: functional; details: RPMI-8226, 48 h, read-out: Activity; procedure, shortened: as §1
SK-MEL-28 = assay: Cytotoxicity against human SK-MEL-28 cells assessed as cell growth at 10 uM after 48 hrs relative to control; assay type: functional; details: SK-MEL-28, 48 h, read-out: Activity; procedure, shortened: as §1
BT-549 = assay: Cytotoxicity against human BT549 cells assessed as cell growth at 10 uM after 48 hrs relative to control; assay type: functional; details: BT-549, 48 h, read-out: Activity; procedure, shortened: as §1
Malme-3M = assay: Cytotoxicity against human MALME-3M cells assessed as cell growth at 10 uM after 48 hrs relative to control; assay type: functional; details: read-out: Activity; procedure, shortened: as §1
HT-29 = assay: Cytotoxicity against human HT-29 cells assessed as cell growth at 10 uM after 48 hrs relative to control; assay type: functional; details: HT-29, 48 h, read-out: Activity; procedure, shortened: as §1
T47D = assay: Cytotoxicity against human T47D cells assessed as cell growth at 10 uM after 48 hrs relative to control; assay type: functional; details: read-out: Activity; procedure, shortened: as §2
SR [2] = assay: Cytotoxicity against human SR cells assessed as cell growth at 10 uM after 48 hrs relative to control; assay type: functional; details: read-out: Activity; procedure, shortened: as §2
HOP-62 = assay: Cytotoxicity against human HOP62 cells assessed as cell growth at 10 uM after 48 hrs relative to control; assay type: functional; details: HOP-62, 48 h, read-out: Activity; procedure, shortened: as §1
NCI-H522 = assay: Cytotoxicity against human NCI-H522 cells assessed as cell growth at 10 uM after 48 hrs relative to control; assay type: functional; details: NCI-H522, 48 h, read-out: Activity; procedure, shortened: as §1
NCI-H322M = assay: Cytotoxicity against human NCI-H322M cells assessed as cell growth at 10 uM after 48 hrs relative to control; assay type: functional; details: read-out: Activity; procedure, shortened: as §1
K562 [3] = assay: Cytotoxicity against human K562 cells assessed as cell growth at 10 uM after 48 hrs relative to control; assay type: functional; details: K562, 48 h, read-out: Activity; procedure, shortened: as §1
SF-539 = assay: Cytotoxicity against human SF539 cells assessed as cell growth at 10 uM after 48 hrs relative to control; assay type: functional; details: SF-539, 48 h, read-out: Activity; procedure, shortened: as §1
TK-10 = assay: Cytotoxicity against human TK10 cells assessed as cell growth at 10 uM after 48 hrs relative to control; assay type: functional; details: TK-10, 48 h, read-out: Activity; procedure, shortened: as §2
SK-OV-3 = assay: Cytotoxicity against human SKOV3 cells assessed as cell growth at 10 uM after 48 hrs relative to control; assay type: functional; details: SK-OV-3, 48 h, read-out: Activity; procedure, shortened: as §1
NCI-H460 = assay: Cytotoxicity against human NCI-H460 cells assessed as cell growth at 10 uM after 48 hrs relative to control; assay type: functional; details: NCI-H460, 48 h, read-out: Activity; procedure, shortened: as §1
HOP-92 = assay: Cytotoxicity against human HOP92 cells assessed as cell growth at 10 uM after 48 hrs relative to control; assay type: functional; details: HOP-92, 48 h, read-out: Activity; procedure, shortened: as §1
UO-31 = assay: Cytotoxicity against human UO31 cells assessed as cell growth at 10 uM after 48 hrs relative to control; assay type: functional; details: UO-31, 48 h, read-out: Activity; procedure, shortened: as §2
DU-145 = assay: Cytotoxicity against human DU145 cells assessed as cell growth at 10 uM after 48 hrs relative to control; assay type: functional; details: DU-145, 48 h, read-out: Activity; procedure, shortened: as §1
ACHN = assay: Cytotoxicity against human ACHN cells assessed as cell growth at 10 uM after 48 hrs relative to control; assay type: functional; details: read-out: Activity; procedure, shortened: as §1
SNB-19 = assay: Cytotoxicity against human SNB19 cells assessed as cell growth at 10 uM after 48 hrs relative to control; assay type: functional; details: SNB-19, 48 h, read-out: Activity; procedure, shortened: as §2
[4] = biological target: T1, Proteasome Macropain subunit MB1 (Homo sapiens) (UniProt P28074)
T1 sequence (whole entry): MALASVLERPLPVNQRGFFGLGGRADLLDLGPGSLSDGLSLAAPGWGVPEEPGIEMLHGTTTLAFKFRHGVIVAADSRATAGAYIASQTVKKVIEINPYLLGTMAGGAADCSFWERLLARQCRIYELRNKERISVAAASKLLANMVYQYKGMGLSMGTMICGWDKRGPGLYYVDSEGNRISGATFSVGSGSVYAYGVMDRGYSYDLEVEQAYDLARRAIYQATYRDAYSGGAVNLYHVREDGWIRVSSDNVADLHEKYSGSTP

MOLT-4 [5] = assay: Cytotoxicity against human MOLT4 cells after 48 hrs; assay type: functional; details: MOLT-4, 48 h
K562 [6] = assay: Cytotoxicity against human K562 cells after 48 hrs; assay type: functional; details: K562, 48 h
SR [7] = assay: Cytotoxicity against human SR cells after 48 hrs; assay type: functional
Procedure, shortened: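 Dose-dependent growth inhibition was assessed at the National Cancer Institute against its cancer cell line panel as a follow-up to the 10 micromolar single-dose screen.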

[8] = Cytotoxicity against human RPMI-8226 cells after 48 hrs; assay type: functional; details: RPMI-8226, 48 h

Structure (SMILES)	growth at 10 µM (OVCAR-4) [%]	growth at 10 µM (PC-3) [%]	growth at 10 µM (UACC-62) [%]	growth at 10 µM (MDA-MB-468) [%]	growth at 10 µM (SF-268) [%]	growth at 10 µM (MOLT-4 [1]) [%]	growth at 10 µM (A549) [%]	growth at 10 µM (RPMI-8226) [%]	growth at 10 µM (SK-MEL-28) [%]	growth at 10 µM (BT-549) [%]	growth at 10 µM (Malme-3M) [%]	growth at 10 µM (HT-29) [%]	growth at 10 µM (T47D) [%]	growth at 10 µM (SR [2]) [%]	growth at 10 µM (HOP-62) [%]	growth at 10 µM (NCI-H522) [%]	growth at 10 µM (NCI-H322M) [%]	growth at 10 µM (K562 [3]) [%]	growth at 10 µM (SF-539) [%]	growth at 10 µM (TK-10) [%]	also measured
COC(=O)[C@@H](NC(=O)N[C@@H](Cc1ccccc1)C(=O)N[C@H]1CCCCNC(=O)/C=C/[C@H](C(C)C)NC1=O)C(C)C	56.6	75	29	31.2	30	49.2	77.4	23.1	52.1	29.6	77	31.1	-3.59	8.54	84.4	-43.8	94.2	47.2	5.04	93.6	growth at 10 µM (SK-OV-3): 101%; growth at 10 µM (NCI-H460): 59.6%; growth at 10 µM (HOP-92): 18.9%; growth at 10 µM (UO-31): 94.7%; growth at 10 µM (DU-145): 53.1%; growth at 10 µM (ACHN): 102%; growth at 10 µM (SNB-19): 48.8%
COC(=O)[C@@H](NC(=O)N[C@@H](Cc1ccccc1)C(=O)N[C@H]1CCCCNC(=O)/C=C/[C@H](Cc2ccccc2)NC1=O)C(C)C	53.3	73.2	9.78	0.26	10.1	-0.13	68.6	7.17	33.3	3.25	-0.39	14.5	8.25	1.45	51.6	-37	98.1	34.7	-22.2	75	Kin [4]: 0.000623 s⁻¹; GI50 (MOLT-4 [5]): 3.32 µM; growth at 10 µM (SK-OV-3): 61.1%; GI50 (K562 [6]): 14.6 µM; GI50 (SR [7]): 2.78 µM; growth at 10 µM (NCI-H460): 35.6%; growth at 10 µM (HOP-92): 15.7%; growth at 10 µM (UO-31): 89.6%; growth at 10 µM (DU-145): 46.1%; GI50 [8]: 2.72 µM; growth at 10 µM (ACHN): 91.4%; growth at 10 µM (SNB-19): 39.8%

From ChEMBL document CHEMBL3612027, “Substrate-guided optimization of the syringolins yields potent proteasome inhibitors with activity against leukemia cell lines” (Bioorg Med Chem, 2015)
